Screening data deposited in PubChem by several laboratories.
HSF-1 act = HSF-1 activators, primary screen, NIH3T3-HGL cells, MG132 stress, luminescence, single point; hit rate 1.7% among 300,000; NIH3T3-HGL HSF-1 luciferase reporter, 8 h; 100% = twice DMSO control signal; activation, % at 9 µM;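 active = mean replicate activation of at least 50% with a set share of replicates each reaching 50%; inconclusive = only one of those two conditions met; inactive = mean below 50% and too few replicates reaching it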;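 also: 0% = median of the neutral control wells and 100% = twice that signal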
GPR7 antagonist = GPR7 receptor antagonists, primary screen, cell-based, fluorescence, single concentration | GPR7-expressing cells, fluorescence antagonist assay | inhibition, % at 4.4 µM | hit rate 1.1% among 290,000; in the data active = inhibition above about 16%, passing the limit was not always enough;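 also: cells stimulated with the agonist NPW; 0% = agonist with vehicle and 100% = vehicle without agonist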
Target sequence (P48145 whole entry, looked up): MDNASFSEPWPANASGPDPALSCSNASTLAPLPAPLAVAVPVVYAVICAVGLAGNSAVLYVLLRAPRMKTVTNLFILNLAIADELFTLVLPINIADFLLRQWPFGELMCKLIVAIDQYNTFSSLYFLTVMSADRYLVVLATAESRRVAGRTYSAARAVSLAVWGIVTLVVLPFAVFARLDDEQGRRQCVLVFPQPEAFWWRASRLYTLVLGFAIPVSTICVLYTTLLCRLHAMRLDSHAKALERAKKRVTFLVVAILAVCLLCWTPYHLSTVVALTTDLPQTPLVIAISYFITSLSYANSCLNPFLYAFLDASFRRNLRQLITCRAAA
697 NFkB inh = inhibitors of PMA/ionomycin-induced NF-kB reporter, 697 cells, primary screen, B-cell NF-kB inhibitor project, cell-based, luminescence, uHTS; 697 B-cell NF-kB luciferase reporter, 16 h; inhibition, % at 4 µM; hit rate 0.33% among 330,000; AID 435022, 2010; in the data active = inhibition above about 35%
HSF1 inhib = HSF1 inhibitors in luciferase reporter cells, primary screen, cell-based, NIH3T3, luminescence. NIH3T3-HGL HSE-luciferase, MG132-induced, luminescence 8 h; stronger effect = lower value. activity change, negative = inhibition, % at 7.5 µM (by protocol). hit rate 0.77% among 300,000. AID 2098, 2009;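 active = more than half of replicate wells show activity change below -50%, luminescence cut by over half; inconclusive = some wells, but at most half, below -50%; inactive = no replicate well below -50%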;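 also: luciferase reports HSF-1 transcriptional activity via heat shock element; 0% = median of DMSO wells and -100% = zero luminescence signal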
Jurkat NFkB inh = inhibitors of induced NF-kB luciferase reporter, primary screen, TCR NF-kB activation inhibitor project, cell-based, luminescence, uHTS. Jurkat, PMA/ionomycin-induced NF-kB luciferase reporter. inhibition, % at 4 µM. hit rate 0.53% among 330,000. AID 435003, 2010; in the data active = inhibition above about 50%
T cruzi inh = inhibitors of intracellular T. cruzi growth, primary screen, luminescence, NIH3T3 host cells | hit rate 1.4% among 300,000 | T. cruzi beta-gal in NIH3T3, 90 h | inhibition, % (no concentration beside the values);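 active = mean inhibition across valid replicates above about 55%, limit read from the data; inconclusive = mean below that limit but half or more replicates reach it; inactive = mean below it, under half of replicates reach it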;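 also: signal also drops with host cell toxicity which is not excluded here; 0% = plate median of DMSO wells and 100% = zero luminescence signal; higher percent means less beta-gal luminescence so fewer parasites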
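Assay system: NIH/3T3 fibroblasts plus reporter T. cruzi. Amount: NIH/3T3 cells, 5,000 per well. Buffer or medium: DMEM, 2% fetal bovine serum. Doses: compound pinned at 50 nL/well, DMSO. Schedule: ≥90 h infection period, 3 h prior cell attachment. Signal: luminescent β-galactosidase signal after 60 min lysis. Read-out: parasite load inhibition, %.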
An asterisk follows results filed as active; ? = inconclusive; nt = not tested or not shown. Rows were chosen to be rich in hits. Some 4.8% of all compounds tested hit in one or more screens of this group.

SMILES	HSF-1 act	GPR7 antagonist	697 NFkB inh	HSF1 inhib	Jurkat NFkB inh	T cruzi inh
CC(=O)Nc1cccc(-c2nc3ccccc3o2)c1	73.2*	-6.7	-28.3	21.8	-33.2	-5.9
CCN(c1ccccc1)S(=O)(=O)c1ccc(C(=O)N(CCCN(C)C)c2nc3cc4c(cc3s2)OCO4)cc1	-37.9	19.2	-13.5	-23.3	-1.2	23.9
Cc1nn(-c2ccccc2)c(C)c1NC(=O)COc1ccc([N+](=O)[O-])cc1	-5.8	nt	15.5	2.6	15.5	-4.5
N/C(=N\OC(=O)COc1ccc(Br)cc1Cl)c1cccnc1	60.0*	-6.1	-83.6	31.3	-78.8	3.2
CCOC(=O)Cn1c2c(c(=N)c3ccccc31)CCC2	1.5	-8.0	-5.8	-4.6	-1.2	17.0
COc1cccc(OC)c1C(=O)NNC(=O)c1cccc(COc2ccc3c(c2)CCC3)c1	-57.5	3.9	-35.4	-57.5*	-34.6	7.1
COc1ccc(-c2nc(CS(=O)CC(=O)NCc3ccco3)c(C)o2)cc1 (stereo not given)	-11.2	-8.7	9.2	-1.4	17.1	10.0
COc1ccc2c(c1)CCc1c(C(=O)NCC(C)C)noc1-2	58.1*	-12.0	-148.0	33.8	-129.6	12.5
CCOc1cccc(/C=C2\NC(=S)N(c3ccccc3)C2=O)c1O	102.1*	-5.3	-90.4	81.9	-24.8	-1.6
O=C(NC1CCCCCC1)c1c2c(nc3ccccc13)CCN(Cc1ccccc1)C2	5.5	3.2	-14.7	1.8	0.5	31.1
CCn1c2ccccc2c2cc(NC(=O)CNCC3CCCO3)ccc21 (stereo not given)	35.8	9.4	31.8	2.8	-11.4	68.8*
COC(/C=C/Nc1ccc(C)cc1)=C(C#N)C#N	-3.2	-8.1	13.1	-3.0	12.5	-15.2
NC(=O)c1nsc(C(=O)N(c2ccc(F)cc2)C(C(=O)NCC2CCCO2)c2c[nH]c3ccccc23)c1N (stereo not given)	8.9	11.5	8.8	1.2	-5.8	0.7
O=C(NC1C(=O)NNC1c1ccccc1)c1ccc(F)cc1 (stereo not given)	3.2	3.7	-24.9	7.4	-17.7	-16.9
S=c1nccc(-c2ccc3c(c2)CCO3)[nH]1	-21.4	-2.7	-13.9	0.8	4.5	-12.8
Cc1cccc(N/C=C(\[N+](=O)[O-])S(=O)(=O)c2ccccc2)c1C	-8.3	-10.9	7.7	-1.4	5.0	81.9*
Cc1nn(-c2ccccc2)c(N2CCCC2)c1/C=N/NC(=O)c1ccccc1O	-11.8	-7.7	9.2	-9.5	-2.4	-8.6
CCOC(=O)c1c(C)n(-c2ccc(C)cc2)c2ccc(OCC(O)CNCCCO)cc12 (stereo not given)	nt	-2.7	-5.2	nt	18.0	nt
Brc1ccccc1-c1nnc(SCc2nc3ccccc3s2)o1	54.5*	9.3	-124.7	11.3	-89.3	-6.6
COc1ccccc1NS(=O)(=O)c1cc(NC(=O)c2ccc(Cl)nc2)ccc1N1CCCC1	nt	nt	-6.4	nt	-5.4	nt
OC1=C(O)c2nc3cc(C(F)(F)F)ccc3nc21	nt	4.1	0.2	-11.5	-2.4	-21.9
N=C(N=C(N)N)N1CCc2ccccc21	3.5	-6.5	11.5	-5.4	3.6	-25.0
Cc1ccc(Nc2cc(C)c(O)c(C)c2)cc1	9.1	-7.0	-59.4	-0.4	-24.4	-7.5
CC1(CC(=O)N/N=C/c2ccc(OCc3ccc(Cl)cc3Cl)cc2)OCCCO1	53.6*	-4.6	-63.9	31.1	-21.8	10.1
COCCNC(=O)CN(Cc1ccccc1)C(=O)CCC(=O)Nc1nccs1	2.2	7.5	10.1	-12.6	6.0	-12.5
Cc1cc(C(=O)c2ccc(C(C)(C)C)cc2)c(NC(=O)CCl)s1	94.0*	-0.8	0.8	43.9	-2.5	20.5
COC(=O)C1(Cc2ccccc2)NC(c2ccccc2C)C2C(=O)N(c3ccc4c(c3)OCO4)C(=O)C21 (stereo not given)	-79.9	-1.9	6.7	-73.3*	-5.6	15.8
COc1ccc2[nH]c(C(=O)N3CCCN(Cc4ccc(F)cc4)CC3)cc2c1	8.9	-5.3	0.7	13.0	-6.9	60.4*
